Measured values taken from ChEMBL document CHEMBL3085733, “Modulation of the fibrillogenesis inhibition properties of two transthyretin ligands by halogenation” (J Med Chem, 2013).

Key:
[1] = species on record: Homo sapiens; assay: Inhibition of human recombinant TTR Y78F mutant-mediated fibrillogenesis at 40 uM after 30 mins by turbidimetric assay relative to control
Procedure, shortened: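 Y78F TTR turbidity assay: 30 min preincubation at 37 °C with 0−40 μM compound, then pH 4.2 acetate buffer (final 0.4 mg/mL TTR, 5% DMSO). A340 was monitored for 1.5 h at 37 °C. Initial rates were fitted to v0 = A + B·exp(−C[I]). RA% is the percentage reduction in fibril formation rate at high inhibitor concentration versus no inhibitor.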

[2] = Inhibition of human recombinant TTR Y78F mutant-mediated fibrillogenesis after 30 mins by turbidimetric assay
Procedure, shortened: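 Recombinant TTR Y78F (4 mg/mL in 20 mM potassium phosphate, 100 mM KCl, 1 mM EDTA, pH 7.6) was preincubated 30 min at 37 °C with 0−40 μM compound (final). Acid fibrillogenesis was started with pH 4.2 acetate buffer, giving final 0.4 mg/mL TTR and 5% DMSO. A340 was read every 1 min for 1.5 h at 37 °C. IC50 came from fitting initial rates to v0 = A + B·exp(−C[I]).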

[3] = Binding affinity to human recombinant TTR Y78F mutant after 5 mins by isothermal titration calorimetry
Procedure, shortened: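 Recombinant human TTR Y78F (E. coli-expressed), 20−30 μM in cell, in 100 mM potassium phosphate, KCl, 1 mM EDTA, 5% (v/v) DMSO, pH 7.6, filtered and degassed 5 min. Titrant was 500 μM ligand in the same buffer. One 0.5−1 μL injection, then 1.5−2 μL injections every 150 s, 25 °C. Dilution blanks subtracted; isotherms fitted to a two identical-site model to give Kd.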

| Compound | inhibition [1] [%] | IC50 [2] [µM] | Kd [3] [µM] |
| --- | --- | --- | --- |
| N[C@@H](Cc1cc(I)c(Oc2cc(I)c(O)c(I)c2)c(I)c1)C(=O)O [LEVOTHYROXINE] | 80 | – | – |
| O=C(O)c1cc(-c2ccc(F)cc2F)cc(F)c1O | 87 | 7.6 | 1.12 |
| O=C(O)c1ccc(-c2cc(F)cc(F)c2)cc1 | 89 | 10.8 | – |
| O=C(O)c1ccccc1Nc1cc(I)cc(C(F)(F)F)c1 | 94 | 6.4 | 0.085 |
| O=C(O)c1ccccc1Nc1cc(Cl)cc(C(F)(F)F)c1 | 86 | 6 | 0.086 |
| O=C(O)c1cc(-c2ccc(F)cc2F)ccc1O [DIFLUNISAL] | 85 | 18 | 1.16 |
| O=[N+]([O-])c1ccc(O)c([N+](=O)[O-])c1 [2,4-DINITROPHENOL] | 77 | 20 | – |
| Oc1c(Cl)cc(-c2cc(Cl)c(O)c(Cl)c2)cc1Cl | 100 | 2.1 | – |
| CC/C(=C(/CC)c1ccc(O)cc1)c1ccc(O)cc1 [DIETHYLSTILBESTROL] | 67 | 16.6 | – |
| Oc1ccc(/C=C/c2cc(O)cc(O)c2)cc1 [RESVERATROL] | 89 | 4.5 | – |
| CC(C(=O)O)c1ccc(-c2ccccc2)c(F)c1 (stereo not given) [FLURBIPROFEN] | 35 | > 100 | – |
| O=C(O)c1ccccc1Nc1cccc(C(F)(F)F)c1 [FLUFENAMIC ACID] | 89 | 6.2 | 0.109 |
| O=C(O)c1cc(-c2ccc(F)cc2F)cc(Br)c1O | 88 | 5.6 | 0.194 |
| O=C(O)c1cc(-c2ccc(F)cc2F)cc(I)c1O | 94 | – | 0.087 |
| O=C(O)c1ccccc1Nc1cc(F)cc(C(F)(F)F)c1 | 91 | 6.5 | 0.091 |
| O=C(O)c1cc(-c2ccc(F)cc2F)cc(Cl)c1O | 89 | 7.5 | 0.375 |
| O=C(O)Cc1cc(I)c(Oc2cc(I)c(O)c(I)c2)c(I)c1 [TETRAC] | 93 | 4.8 | – |
| CC1=C(/C=C/C(C)=C/C=C/C(C)=C/C(=O)O)C(C)(C)CCC1 [TRETINOIN] | 100 | 8.1 | – |
| O=C(O)c1cc(-c2ccc(Cl)cc2Cl)ccc1O | 75 | 12.8 | – |
| O=C(O)c1ccccc1Nc1cc(Br)cc(C(F)(F)F)c1 | 91 | 5.9 | 0.064 |
| O=C(O)Cc1ccccc1Nc1c(Cl)cccc1Cl [DICLOFENAC] | 74 | 26 | – |
